Calls of active or inactive are those of the source. The rule behind the calls is not given here.
Columns and labels:
[1] = target: T1, Fatty-acid amide hydrolase 1 (Rattus norvegicus) (UniProt P97612); assay: Inhibition of FAAH in Wistar rat cerebral membrane at 0.1 uM by liquid scintillation counting; format: cell membranes
T1 sequence (whole entry): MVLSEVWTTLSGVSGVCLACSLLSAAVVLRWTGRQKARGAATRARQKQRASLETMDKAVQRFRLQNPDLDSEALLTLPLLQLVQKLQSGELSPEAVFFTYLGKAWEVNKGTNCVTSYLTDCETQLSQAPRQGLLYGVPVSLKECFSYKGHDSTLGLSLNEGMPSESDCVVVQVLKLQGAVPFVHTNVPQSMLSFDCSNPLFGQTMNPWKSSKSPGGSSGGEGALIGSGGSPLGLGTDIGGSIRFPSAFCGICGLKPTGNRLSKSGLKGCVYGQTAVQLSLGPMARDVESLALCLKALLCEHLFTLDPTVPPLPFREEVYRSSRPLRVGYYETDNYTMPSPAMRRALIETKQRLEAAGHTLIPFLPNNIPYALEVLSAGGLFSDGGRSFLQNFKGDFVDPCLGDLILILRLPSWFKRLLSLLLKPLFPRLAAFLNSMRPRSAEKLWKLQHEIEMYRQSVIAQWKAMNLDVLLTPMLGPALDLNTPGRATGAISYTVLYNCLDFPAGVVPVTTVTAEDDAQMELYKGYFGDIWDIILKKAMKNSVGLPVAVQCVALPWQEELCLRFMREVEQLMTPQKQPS
Outline: (§1)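 Rat brain homogenate (10,000g supernatant from male Wistar forebrain, 8 weeks old), 18 µg protein, preincubated with inhibitor in DMSO (≤5% v/v) for 10 min at 37 °C in 0.1 M potassium phosphate pH 7.4 with 0.5% fatty-acid-free BSA. Then 2 µM AEA carrying [ethanolamine-1-3H]AEA is added for 10 min at 37 °C. The reaction is stopped with ethyl acetate and aqueous [3H]ethanolamine is counted. IC50 comes from a variable-slope sigmoidal fit, three experiments in duplicate; single-point values are the mean of two experiments in duplicate.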

[2] = target: T2, Fatty-acid amide hydrolase 1 (Rattus norvegicus, UniProt P97612); assay: Inhibition of FAAH in Wistar rat cerebral membrane by liquid scintillation counting; format: cell membranes; outline: as §1
T2 sequence (P97612 whole entry): T1 sequence (whole entry)

[3] = target: T2, Fatty-acid amide hydrolase 1; assay: Inhibition of FAAH-mediated anandamide hydrolysis in rat brain membrane; format: cell membranes
[4] = target: T3, Monoglyceride lipase (Rattus norvegicus) (UniProt Q8R431); assay: Inhibition of MGL in Wistar rat cerebral membrane assessed as residual activity at 1 mM by HPLC; values are per cent of control
T3 sequence (whole entry): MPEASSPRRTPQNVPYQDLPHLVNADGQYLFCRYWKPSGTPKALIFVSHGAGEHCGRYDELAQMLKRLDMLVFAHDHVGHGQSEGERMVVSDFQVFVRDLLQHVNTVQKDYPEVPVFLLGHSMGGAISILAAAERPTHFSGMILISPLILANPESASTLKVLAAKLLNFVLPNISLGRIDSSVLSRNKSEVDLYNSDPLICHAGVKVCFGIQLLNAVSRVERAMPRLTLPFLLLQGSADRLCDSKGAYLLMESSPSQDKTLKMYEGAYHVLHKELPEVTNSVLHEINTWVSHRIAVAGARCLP

[5] = target: T3, Monoglyceride lipase (Rattus norvegicus); assay: Inhibition of MGL in Wistar rat cerebral membrane at 100 uM by HPLC; format: cell membranes
Outline: (§2)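 Incubation is 90 min at 25 °C with 5 µg protein, 50 µM 2-AG, 100 mM NaCl and 5 mM MgCl2. The reaction is stopped with acidified acetonitrile (pH 3.0). 2-AG, 1(3)-AG and arachidonic acid are quantified by reversed-phase HPLC with UV at 211 nm. IC50 comes from a variable-slope fit, three experiments in duplicate; percentages are the mean of two in duplicate.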

Monoglyceride lipase = target: T4, Monoglyceride lipase (Rattus norvegicus, UniProt Q8R431); assay: Inhibition of MGL in Wistar rat cerebral membrane by HPLC; format: cell membranes; outline: as §2
T4 sequence (Q8R431 whole entry): T3 sequence (whole entry)

[6] = target: Monoglyceride lipase (Rattus norvegicus) (UniProt Q8R431); assay: Inhibition of MGL 2-AG hydrolysis in rat cerebellar membranes by liquid scintillation counting
[7] = target: Monoglyceride lipase (Homo sapiens) (UniProt Q99685); assay: Inhibition of MGL in human recombinant MGL
[8] = target: T2, Fatty-acid amide hydrolase 1; assay: Inhibition of FAAH-mediated hydrolysis of [3H]anandamide in rat RBL2H3 cells; format: cell-based, RBL-2H3
Outline: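 RBL2H3 cells are preincubated 10 min at 37 °C with compound with or without URB597. [ethanolamine-1-3H]AEA is then added at 100 nM and incubated a further 20 min at 37 °C, and hydrolysis is measured. Data are means, n = 5, analysed by repeated-measures one-way ANOVA with Dunnett's test.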

[9] = target: T1, Fatty-acid amide hydrolase 1 (Rattus norvegicus); assay: Inhibition of FAAH-mediated uptake of [3H]anandamide in rat RBL2H3 cells; format: cell-based; details: RBL-2H3
Outline: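 RBL2H3 cells are preincubated 10 min at 37 °C with compound with or without URB597. [arachidonoyl-3H]AEA is then added at 100 nM and incubated a further 10 min at 37 °C. Wells without cells serve as a comparison. Data are means, n = 4, analysed by repeated-measures one-way ANOVA with Dunnett's test.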

[10] = target: T1, Fatty-acid amide hydrolase 1 (Rattus norvegicus); assay: Irreversible inhibition of FAAH in Wistar rat brain homogenate at 246 nM by liquid scintillation counting; format: tissue-based
[11] = target: T3, Monoglyceride lipase (Rattus norvegicus); details: Wistar, 100 uM
[12] = target: T3, Monoglyceride lipase (Rattus norvegicus); assay: Inhibition of MGL in Wistar rat cerebral membrane at 1 mM by HPLC; format: cell membranes
Outline: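 Rat cerebellar membranes were prepared by sucrose homogenisation, differential centrifugation and washing. […] Reactions were stopped with acidified acetonitrile (pH 3.0). 2-AG, 1(3)-AG and arachidonic acid were quantified by reversed-phase HPLC (UV 211 nm peak areas). Remaining activity is reported.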

[13] = target: T5, Monoglyceride lipase (Homo sapiens) (UniProt Q99685); assay: Irreversible inhibition of human MGL at 0.3 uM by liquid scintillation counting
T5 sequence (whole entry): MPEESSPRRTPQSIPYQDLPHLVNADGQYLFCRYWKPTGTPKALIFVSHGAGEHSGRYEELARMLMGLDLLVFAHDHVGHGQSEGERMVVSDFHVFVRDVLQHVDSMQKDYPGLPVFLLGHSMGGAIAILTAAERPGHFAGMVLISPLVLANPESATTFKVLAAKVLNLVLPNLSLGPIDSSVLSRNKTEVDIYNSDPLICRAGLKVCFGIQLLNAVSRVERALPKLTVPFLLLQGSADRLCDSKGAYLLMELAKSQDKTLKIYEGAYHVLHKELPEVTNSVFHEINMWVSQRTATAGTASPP
Outline: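 Reversibility was tested on human recombinant MGL. The enzyme was preincubated with inhibitor at 50-fold the activity-assay enzyme level, then diluted […] into Tris-HCl pH 7.4/EDTA buffer with 50 μM 2-OG including [³H]2-OG. Samples taken at 0–60 min were stopped with cold ethyl acetate, and aqueous [³H]glycerol was counted by liquid scintillation. Activity was compared with DMSO vehicle over three independent experiments in duplicate.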

[14] = target: T3, Monoglyceride lipase (Rattus norvegicus); assay: Inhibition of MGL in Wistar rat cerebral membrane at 30 uM by HPLC; format: cell membranes; outline: as §2

| Structure (SMILES) | IC50 [2] | IC50 (Monoglyceride lipase) | also measured |
| --- | --- | --- | --- |
| CCCCCCNC(=O)Oc1ccc(C)cc1 | – | – | inhibition [1]: 27% |
| O=C(Nc1ccc(-c2ccccc2)cc1)OC1CCCCC1 | 108000 nM | – | IC50 [3]: 17000 nM |
| CCCCCCNC(=O)Oc1ccc(C(=O)OC)cc1I | 24 nM | – | – |
| O=C(NCc1ccccc1)Oc1ccc(-c2csnn2)cc1 | 44 nM | – | residual activity [4]: 22% |
| O=C(NC1CCCCC1)Oc1ccc(-c2csnn2)cc1 | 21 nM | – | inhibition [5]: 28% |
| O=C(NC1CCCC1)Oc1ccc(C2=NCCS2)cc1 | 130 nM | 11000 nM | – |
| CCCCCCCCCCCCNC(=O)Oc1ccc(C(=O)OC)cc1 | – | 2800 nM | – |
| Cc1ccccc1CNC(=O)Oc1ccc(C2=NCCO2)cc1 | 34 nM | 35000 nM | residual activity [4]: 12% |
| CCCCCCNC(=O)Oc1c(C(C)(C)C)cc(C(=O)OC)cc1C(C)(C)C | – | – | inhibition [1]: 4% |
| CCCCCCNC(=O)Oc1ccccc1 | – | – | inhibition [5]: 41% |
| CCCCCCNC(=O)Nc1ccc(-c2csnn2)cc1 | – | – | inhibition [1]: 9%; inhibition [5]: inactive |
| CCCCC/C=C\C/C=C\C/C=C\C/C=C\CCCCN1C(=O)C=CC1=O | – | – | IC50 [6]: 140 nM |
| CCCCNC(=O)Oc1ccc(OC)cc1 | – | – | inhibition [1]: 5% |
| Cc1ccc(CNC(=O)Oc2ccc(C3=NCCO3)cc2)cc1 | 180 nM | 125000 nM | residual activity [4]: 6% |
| Cc1ccccc1CNC(=O)Oc1ccc(C2=NCCS2)cc1 | 62 nM | 46000 nM | – |
| CCCCCCNC(=O)Oc1ccc(-c2csnn2)cc1 | 19 nM | 11000 nM | – |
| O=C(NC1CCCCC1)Oc1ccc(C2=NCCS2)cc1 | 100 nM | 27000 nM | – |
| CCCCCCCCCCCCNC(=O)Oc1ccccc1-c1csnn1 | 50 nM | – | IC50 [7]: 18000 nM |
| COc1ccc(CNC(=O)Oc2ccc(C3=NCCS3)cc2)cc1 | 320 nM | 46000 nM | residual activity [4]: 21% |
| CCCCCCCCCCCCNC(=O)Oc1ccc(-c2csnn2)cc1 | 12 nM | 1900 nM | IC50 [8]: 82 nM; Activity [9]: Active; Activity [10]: Active |
| O=C(Nc1ccc([N+](=O)[O-])cc1)OC1CCCCC1 | – | – | inhibition [1]: 9%; inhibition [5]: inactive |
| CC(C)(C)NC(=O)Oc1ccc(C2=NCCS2)cc1 | 7000 nM | – | inhibition [5]: inactive |
| Cc1ccc(CNC(=O)Oc2ccc(C3=NCCS3)cc2)cc1 | 280 nM | 94000 nM | – |
| COC(=O)c1ccc(OC(=O)NC2CCCCC2)cc1 | – | 14000 nM | inhibition [1]: 41% |

| Structure (SMILES) | IC50 [2] | IC50 (Monoglyceride lipase) | also measured |
| --- | --- | --- | --- |
| CCCCNC(=O)Oc1ccc(C2=NCCS2)cc1 | 520 nM | 31000 nM | residual activity [11]: 54% |
| O=C(NC1CCCCC1)Oc1ccc([N+](=O)[O-])cc1 | – | 19000 nM | inhibition [1]: 25% |
| CCCCNC(=O)Oc1ccc([N+](=O)[O-])cc1 | – | – | inhibition [1]: 16% |
| CCCCCCNC(=O)Oc1ccc(C2=NCCS2)cc1 | 8.2 nM | – | – |
| O=C(NCc1ccccc1)Oc1ccc(C2=NCCS2)cc1 | 290 nM | 42000 nM | – |
| CCCCCCNC(=O)Oc1ccc(C(=O)OC)cc1OC | 5.5 nM | – | – |
| CCCCNC(=O)Oc1ccc(C#N)cc1 | – | – | inhibition [1]: 25% |
| CCCCNC(=O)Oc1cccc(-c2csnn2)c1 | 6.9 nM | – | – |
| O=C(NC1CCCC1)Oc1ccc(C2=NCCO2)cc1 | 100 nM | 11000 nM | residual activity [4]: 21% |
| CCCCCCNC(=O)Oc1ccc(C(=O)OC)cc1C | 55 nM | – | – |
| CCCCCCNC(=O)Oc1ccc(Br)cc1 | – | – | residual activity [4]: 16% |
| CCCCCCCCCCCCNC(=O)Oc1ccccc1 | – | – | inhibition [5]: 36% |
| NC(=O)c1cccc(-c2cccc(OC(=O)NC3CCCCC3)c2)c1 | – | – | inhibition [12]: 30%; Activity [13]: Active |
| CCCCCCCCCCCCNC(=O)Oc1cccc(-c2csnn2)c1 | 0.24 nM | – | residual activity [4]: 13%; inhibition [14]: 57% |
| O=C(NC1CCCC1)Oc1ccc(-c2csnn2)cc1 | 20 nM | – | – |
| CCCCCCNC(=O)Oc1ccc(C(=O)OC)cc1 | – | 35000 nM | – |
| CCNC(=O)Oc1ccc(C2=NCCS2)cc1 | 15000 nM | 102000 nM | residual activity [4]: 12% |
| O=C(NCCc1ccccc1)Oc1ccc(C2=NCCS2)cc1 | 38 nM | 28000 nM | – |
| CCCCCCCCCCCCNC(=O)Oc1ccc(C2=NCCS2)cc1 | 6.3 nM | – | – |
| CCCNC(=O)Oc1ccc(C2=NCCS2)cc1 | 1700 nM | 46000 nM | residual activity [4]: 6% |
| CCCCNC(=O)Oc1ccc(-c2csnn2)cc1 | 160 nM | – | residual activity [4]: 22%; inhibition [5]: 46% |
| CCCCNC(=O)Oc1ccc(C2=NCCO2)cc1 | 120 nM | 34000 nM | – |
| CCCCNC(=O)Oc1ccc(C(=O)OC)cc1 | – | – | inhibition [1]: 35% |
| CCCCNC(=O)Oc1ccccc1-c1csnn1 | – | – | inhibition [1]: inactive |

— ChEMBL document CHEMBL1152901, “The synthesis and biological evaluation of para-substituted phenolic N-alkyl carbamates as endocannabinoid hydrolyzing enzyme inhibitors” (Eur J Med Chem, 2009)
